Test results published in ChEMBL document CHEMBL5108003, “Identification of 2-hydroxybenzoic acid derivatives as selective SIRT5 inhibitors” (Eur J Med Chem, 2022).

How the values were obtained:
[1] = molecular target: T1, NAD-dependent protein deacylase sirtuin-5, mitochondrial (Homo sapiens, UniProt Q9NXA8); assay: Stabilization of human SIRT5 assessed as change in melting temperature at 100 uM by thermal shift assay
In short: (§1)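 Recombinant wild-type SIRT5 at 0.2 mg/ml final in 20 mM Bis-Tris propane pH 7.5 with 150 mM NaCl. The dye was 0.1 mM 1,8-ANS, and compound was at 100 μM with DMSO as the vehicle reference. Wells were overlaid with silicon oil and heated continuously from 25 °C to 90 °C. Tm came from fluorescence melt curves versus the DMSO control. Each reaction was run in quadruplicate.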
Target sequence in this assay (Q9NXA8 37-310 limits assumed): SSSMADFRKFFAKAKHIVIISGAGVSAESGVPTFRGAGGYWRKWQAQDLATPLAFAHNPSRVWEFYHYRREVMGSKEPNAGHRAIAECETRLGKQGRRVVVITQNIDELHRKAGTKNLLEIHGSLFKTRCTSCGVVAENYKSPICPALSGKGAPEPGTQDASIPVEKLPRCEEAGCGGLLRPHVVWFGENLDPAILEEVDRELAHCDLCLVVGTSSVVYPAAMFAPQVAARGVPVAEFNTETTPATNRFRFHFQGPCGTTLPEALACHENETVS

[2] = molecular target: T1, NAD-dependent protein deacylase sirtuin-5, mitochondrial; assay: Inhibition of human SIRT5 using fluorogenic substrate preincubated for 1 hr in presence of NAD followed by substrate addition and measured after 15 to 30 mins by trypsin-coupled fluorescence plate reader analysis
Target sequence in this assay (Q9NXA8 whole entry): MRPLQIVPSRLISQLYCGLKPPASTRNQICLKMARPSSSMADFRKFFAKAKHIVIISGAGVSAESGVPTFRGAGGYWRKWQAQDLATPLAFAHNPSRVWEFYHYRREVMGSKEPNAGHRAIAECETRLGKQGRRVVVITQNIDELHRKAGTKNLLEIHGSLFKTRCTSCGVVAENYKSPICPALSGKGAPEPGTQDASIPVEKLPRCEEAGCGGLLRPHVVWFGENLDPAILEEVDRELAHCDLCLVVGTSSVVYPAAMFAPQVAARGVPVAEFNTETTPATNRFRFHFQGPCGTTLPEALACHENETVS

[3] = molecular target: T1, NAD-dependent protein deacylase sirtuin-5, mitochondrial; assay: Stabilization of wild type human SIRT5 assessed as melting temperature at 100 uM by thermal shift assay; in short: as §1
Target sequence in this assay (Q9NXA8 37-310 limits assumed): as the sequence (Q9NXA8 37-310 limits assumed) above

Row | ΔTm [1] [°C] | IC50 [2] [µM] | Tm [3] [°C] | Structure (SMILES)
1 | 1.22 |  |  | O=C(O)c1ccc(NC(=S)Nc2nc(-c3cccc(F)c3)cs2)cc1O
2 | 1.3 |  |  | O=C(O)c1ccc(NC(=S)Nc2nc(-c3ccc(F)cc3)cs2)cc1O
3 | 1.3 |  |  | O=C(O)c1ccc(NC(=S)Nc2nc(-c3ccc(F)c(S(=O)(=O)NC4CCCC4)c3)cs2)cc1O
4 | 1.1 |  |  | Cc1ccccc1-c1csc(NC(=S)Nc2ccc(C(=O)O)c(O)c2)n1
5 | 1.8 |  |  | N#Cc1ccc(-c2csc(NC(=S)Nc3ccc(C(=O)O)c(O)c3)n2)cc1F
6 | 2.1 |  |  | N#Cc1ccc(-c2csc(NC(=S)Nc3ccc(C(=O)O)c(O)c3)n2)cc1
7 | 1.2 |  |  | O=C(O)c1ccc(NC(=S)Nc2nc(-c3ccc(Br)cc3)cs2)cc1O
8 | 1.2 | 24.3 |  | O=C(O)c1ccc(NC(=S)Nc2nc(-c3ccc(C(F)(F)F)cc3)cs2)cc1O
9 | 1.9 |  |  | O=C(O)c1ccc(NC(=S)Nc2nc(-c3ccc(F)cc3F)cs2)cc1O
10 | 0.8 |  |  | O=C(O)c1ccc(NC(=S)Nc2nc(-c3ccc(O)cc3)cs2)cc1O
11 | 1.9 |  |  | O=C(O)c1ccc(NC(=S)Nc2nc(-c3ccc(F)c(S(=O)(=O)NCc4ccccc4)c3)cs2)cc1O
12 | 1.4 |  |  | Cc1ccc(-c2csc(NC(=S)Nc3ccc(C(=O)O)c(O)c3)n2)cc1
13 | 0.9 |  |  | CNS(=O)(=O)c1ccc(-c2csc(NC(=S)Nc3ccc(C(=O)O)c(O)c3)n2)cc1
14 | 2.5 |  |  | CC(=O)Nc1ccc(-c2csc(NC(=S)Nc3ccc(C(=O)O)c(O)c3)n2)cc1
15 | 1.5 |  |  | CC(=O)Nc1cccc(-c2csc(NC(=S)Nc3ccc(C(=O)O)c(O)c3)n2)c1
16 | 0.53 | 201 |  | CC(=O)Nc1ccc(-c2csc(Nc3ccc(C(=O)O)cc3)n2)cc1
17 |  |  | 51 | Cc1ccc(C(=O)Nc2ccc(S(=O)(=O)O)c3cc(S(=O)(=O)O)cc(S(=O)(=O)O)c23)cc1NC(=O)c1cccc(NC(=O)Nc2cccc(C(=O)Nc3cc(C(=O)Nc4ccc(S(=O)(=O)O)c5cc(S(=O)(=O)O)cc(S(=O)(=O)O)c45)ccc3C)c2)c1

Row | ΔTm [1] [°C] | IC50 [2] [µM] | Tm [3] [°C] | Structure (SMILES)
18 | 1 |  |  | O=C(O)c1ccc(NC(=S)Nc2nc(-c3ccccc3F)cs2)cc1O
19 | 0.9 |  |  | CC(=O)Nc1ccccc1-c1csc(NC(=S)Nc2ccc(C(=O)O)c(O)c2)n1
20 | 1.1 |  |  | O=C(O)c1ccc(NC(=S)Nc2nc(-c3ccc(Cl)cc3)cs2)cc1O
21 | 1.8 |  | 52.8 | CC(=O)Nc1ccc(-c2csc(Nc3ccc(C(=O)O)c(O)c3)n2)cc1
22 | 0.8 |  |  | CNS(=O)(=O)c1cccc(-c2csc(NC(=S)Nc3ccc(C(=O)O)c(O)c3)n2)c1
23 | 0.9 |  |  | COc1ccc(-c2csc(NC(=S)Nc3ccc(C(=O)O)c(O)c3)n2)cc1
24 | 0.9 |  |  | COc1cccc(-c2csc(NC(=S)Nc3ccc(C(=O)O)c(O)c3)n2)c1
25 | 1.8 |  |  | O=C(O)c1ccc(NC(=S)Nc2nc(-c3ccc([N+](=O)[O-])c(F)c3)cs2)cc1O
26 | 1.8 |  |  | O=C(O)c1ccc(NC(=S)Nc2nc(-c3ccc([N+](=O)[O-])c(S(=O)(=O)NCc4ccccc4)c3)cs2)cc1O
27 | 1.8 |  |  | O=C(O)c1ccc(NC(=S)Nc2nc(-c3ccc(F)c(F)c3)cs2)cc1O
28 | 0.72 |  |  | O=C(O)c1ccc(NC(=S)Nc2nc(-c3cccc(O)c3)cs2)cc1O
29 | 1.2 |  |  | Cc1cccc(-c2csc(NC(=S)Nc3ccc(C(=O)O)c(O)c3)n2)c1
30 | 1.8 |  |  | O=C(O)c1ccc(NC(=S)Nc2nc(-c3ccc([N+](=O)[O-])cc3)cs2)cc1O
31 | 1.6 |  |  | O=C(O)c1ccc(NC(=S)Nc2nc(-c3ccc([N+](=O)[O-])cc3F)cs2)cc1O
32 | 1.1 | 26.8 |  | O=C(O)c1ccc(NC(=S)Nc2nc(-c3cccc(C(F)(F)F)c3)cs2)cc1O
33 | 0.12 | > 400 |  | CCOC(=O)c1ccc(Nc2nc(-c3ccc(NC(C)=O)cc3)cs2)cc1O
34 | 1.9 |  |  | N#Cc1ccc(-c2csc(NC(=S)Nc3ccc(C(=O)O)c(O)c3)n2)c(F)c1
